# miR122 inh – miR-122 Renilla sensor signal increase in Huh7, primary screen, miR-122 inhibitor project, cell-based, single point, plate reader. activation (reporter increase), % at 12.5 µM. 340,000 tested, 0.3% active. AID 602342, 2012. Huh7 miR-122 Renilla luciferase sensor, 48 h; neutral wells = 0, positive control = 100;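 active means mean replicate activation score at least 90 and every replicate individually at or above 90; inconclusive means only one of the two criteria met; inactive means neither criterion met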;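 further: higher luciferase means less miR-122 activity so hits act as miR-122 inhibitors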
# dFosB activator – activators of delta FosB homodimer, primary screen, biochemical, fluorescence polarization, TAMRA-CDK5 oligo, single point; Protein FosB (Mus musculus), P13346; 340,000 tested, 0.99% active; activation, % at 25 µM; purified delta FosB; percent of positive-control signal above neutral wells;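 active means mean activation above about 17%, with every replicate also reaching it, limit read from the data, passing the limit was not always enough; inconclusive means only one of the two conditions met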
# Target sequence (P13346 whole entry, looked up): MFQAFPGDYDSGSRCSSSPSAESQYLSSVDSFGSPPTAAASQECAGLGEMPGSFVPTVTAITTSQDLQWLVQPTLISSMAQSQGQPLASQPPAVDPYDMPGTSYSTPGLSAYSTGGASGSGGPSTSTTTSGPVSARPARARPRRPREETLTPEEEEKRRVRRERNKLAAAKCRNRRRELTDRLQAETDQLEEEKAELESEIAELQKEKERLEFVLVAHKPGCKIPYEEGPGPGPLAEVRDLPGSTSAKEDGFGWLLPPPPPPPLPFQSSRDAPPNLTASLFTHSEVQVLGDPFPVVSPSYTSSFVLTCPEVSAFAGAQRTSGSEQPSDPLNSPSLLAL
# Cneo AK release – Cryptococcus neoformans cell lysis inducers, primary screen, AK release luminescence, single concentration | AID 651654, 2012 | 360,000 tested, 0.2% active | C. neoformans lysis, adenylate kinase release luminescence, 4 h; normalised: neutral wells 0, clomiphene wells 100 | lysis activity, % at 15 µM;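 active means mean lysis activity across replicates of at least 80%, whatever share of replicates individually reach that level; inactive means mean lysis activity below 80%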
#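 Schedule: static 4 h at 37 °C with compound, 1 h detection; system: C. neoformans cells; benchmarks: Clomiphene as positive control; buffer or medium: fresh YPD medium; measure: luminescence rise reflecting yeast cell lysis; measured by: luminescent adenylate kinase detection reagent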
# INS-1E GSIS act – GLuc luminescence reporter in INS-1E cells, primary screen for activators of glucose-dependent secretion of insulin; 370,000 tested, 0.61% active; INS-1E GLuc reporter insulin secretion, 2-3 h; activation, % at 16.6 µM;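 active means lowest replicate activation of at least 40%, so every replicate reaches that level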;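 further: 0% = median of neutral control wells and 100% = median of IBMX positive control wells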
# HIV Env fusion – inhibitors of HIV-1 Env-driven cell-cell fusion, primary screen, HeLa-JRFL effector, CEM21 target cells, luciferase. inhibition, % at 12.3 µM. 360,000 tested, 1.1% active. AID 651610, 2012;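 active means mean replicate inhibition score of at least 50 and every replicate individually at or above 50; inconclusive means only one of the two criteria met; inactive means mean below 50 and not all replicates reaching 50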;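 further: 0% = plate neutral controls and 100% = maraviroc near 300 nM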
# Rtt109 Vps75 – inhibitors of C. albicans Rtt109/Vps75 HAT, primary screen, biochemical, ThioGlo CoA-SH fluorescence, plate reader | purified Rtt109/Vps75, 4 h | inhibition, % at 34.9 µM | Histone acetyltransferase RTT109 (Candida albicans (strain SC5314 / ATCC MYA-2876)), … | 330,000 tested, 0.16% active;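 active means inhibition of at least 50% in every replicate; inconclusive means best replicate reaches 50% inhibition but some replicates fall short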
# * = called active by the depositor; ? = inconclusive; / = not tested or not shown; [ ] = dose if it differs, or a comment. Sampled rows, rich in hits. Any-hit rate of the full collection: about 2.4%.
SMILES,miR122 inh,dFosB activator,Cneo AK release,INS-1E GSIS act,HIV Env fusion,Rtt109 Vps75
O=C(NC1=C(NC2CCS(=O)(=O)C2)C(=O)c2ccccc2C1=O)c1ccccc1 (stereo not given),17,-9,-3,-32,57*,0
C[C@H]1CN([C@@H](C)CO)S(=O)(=O)c2ccc(C#Cc3cccc(F)c3)cc2O[C@H]1CN(C)CC1CC1,1[16.7 µM],/,40,11,19[16.7 µM],/
CC(=O)C1CCC2C3CC=C4CC(SC(=N)N)CCC4(C)C3CCC12C (stereo not given),/,-35,/,284*,-11,-1
COc1cc2nc(Nc3ccc(C)c(Cl)c3)nc(N)c2cc1OC,/,59*,-1,1,5,4
O=c1[nH]nc(Sc2ncnc3sccc23)n1CCc1ccccc1,22,-7,2,/,64*,/
CCOc1cc(/C=C(\C#N)c2nc3ccccc3[nH]2)ccc1OC(C)C(=O)O (stereo not given),-11,8,3,-24,16,13
CN(C)S(=O)(=O)c1ccc(Cl)c(C(=O)NCC2CCCCC2)c1,6,-12,-2,26,3,-6
O=C(Cn1nc(C(=O)O)c2ccccc2c1=O)c1cc(F)ccc1F,2,8,-6,-5,-16,4
CCC(=O)N1[C@H](CN(CC)C(=O)c2cccc(F)c2)[C@H](c2ccccc2)[C@@H]1CO,125*[16.7 µM],/,-5,13,/,/
O=C(O)c1c(NC(=O)N2CCOCC2)sc2c1CCCC2,-5,-8,-3,62*,21,1
CC(C)CCNC(=O)C1CCN(S(=O)(=O)c2ccc3c(c2)CC(C)N3C(=O)C2CCC2)CC1 (stereo not given),-4,-16,-20,-8,22,94*
N#CCc1nc2n(n1)Cc1ccccc1-2,-1,-1,-4,29,/,73*
Cc1noc(C)c1S(=O)(=O)N(C)C[C@H]1OCCCC[C@H](C)Oc2ccc(NC(=O)NC3CCCCC3)cc2C(=O)N([C@@H](C)CO)C[C@@H]1C,4[16.7 µM],/,44,-24,7[16.7 µM],/
CCn1c(C)nc2cc(C(=O)N/N=C/c3cccc(OC)c3O)ccc21,-10,22*,/,-8,0,-4
O=C(Nc1ccc(N2CCCC2)cc1)C(c1ccccc1)c1ccccc1,-3,77*,2,/,21,33
CN(Cc1ccc(F)cc1)C(=O)c1cccc(S(=O)(=O)N2CCN(c3ccc(F)cc3)CC2)c1,-2,-6,9,-27,57*,31
COc1ccc(C#Cc2cnc3c(c2)C(=O)N([C@H](C)CO)C[C@H](C)[C@@H](CN(C)C(=O)CC2CC2)O3)cc1,28[16.7 µM],/,10,5,/,/
Cc1c(C)c2ccc(OCC(=O)Nc3ccccn3)c(C)c2oc1=O,2,-4,-5,-5,83*,-3
C[C@@H]1CN([C@H](C)CO)C(=O)Cc2cc(NS(=O)(=O)c3cccs3)ccc2O[C@@H]1CN(C)S(=O)(=O)c1cccs1,33[16.7 µM],/,/,3,-3[16.7 µM],/
CO[C@@H]1CN(C)C(=O)c2ccc(NS(=O)(=O)c3ccc(Oc4ccccc4)cc3)cc2OC[C@H](C)NC[C@H]1C,/,/,99*,4,29[16.7 µM],/
O=C(Nc1ccc(F)cc1)N1[C@@H]2CNC[C@H]1C2c1ccc(/C=C/c2ccccc2)cc1 (stereo not given in full),/,/,/,9,/,/
CCn1c2ccccc2c2cc(CNCc3ccc(OC)cc3OC)ccc21,/,5,/,5,56*,-1
CCCC(=O)Nc1ccc2c(c1)C(=O)N(C)[C@@H]1CC[C@@H](CC(=O)Nc3ccccc3)O[C@H]1CO2,6[16.7 µM],/,54,-3,11[16.7 µM],/
COc1cccc(S(=O)(=O)N[C@@H]2C=C[C@@H](CC(=O)NCc3ccc(F)cc3)O[C@@H]2CO)c1,/,/,-8,-1,18[16.7 µM],/
CCCCN(C(=O)c1cccc(-n2cccc2)c1)c1c(N)n(CCCC)c(=O)[nH]c1=O,/,-9,-1,21,-13,11
SMILES,miR122 inh,dFosB activator,Cneo AK release,INS-1E GSIS act,HIV Env fusion,Rtt109 Vps75
CNC[C@@H]1Oc2c(NC(C)=O)cccc2C(=O)N(C)C[C@H]1C,/,/,/,-1,/,/
CO[C@@H]1CN(C)C(=O)c2cc(NS(=O)(=O)c3ccc(C)cc3)ccc2OC[C@@H](C)N(C)C[C@@H]1C,2[16.7 µM],/,139*,0,/,/
COCC(=O)Nc1ccc2c(c1)C(=O)N(C)C[C@@H](OC)[C@@H](C)CN(Cc1ccccc1F)[C@@H](C)CO2,/,/,1,-15,/,/
C[C@@H]1CN([C@@H](C)CO)C(=O)c2cc(C3=CCCCC3)cnc2O[C@H]1CN(C)C(=O)Cc1cccnc1,0[16.7 µM],/,110*,-2,-31[16.7 µM],/
CN1C(=O)c2cc(NC(=O)Cc3ccccc3)ccc2OC[C@@H]2O[C@H](CC(=O)NCc3ccc(Cl)cc3)CC[C@H]21,3[16.7 µM],/,-2,-10,13[16.7 µM],/
NS(=O)(=O)c1ccc(CCNC(=O)CN2CCN(c3ccc(F)cc3)CC2)cc1,-4,-3,6,-4,64*,-5
Cc1cccc(C)c1N(CC(O)Cn1c2ccccc2c2ccccc21)S(C)(=O)=O (stereo not given),2,-22,1,/,84*,1
CCC(=O)N1CC2(C1)[C@H](c1ccccc1)[C@H](CO)N2C(=O)NC(C)C,/,/,/,6,/,/
C[C@H](CO)N1C[C@H](C)[C@H](CN(C)C(=O)Cc2ccncc2)Oc2cc(C#CC3(O)CCCC3)ccc2S1(=O)=O,/,/,3,6,7[16.7 µM],/
COCC(=O)Nc1ccc2c(c1)OC[C@H](C)N(Cc1ccncc1)C[C@H](C)[C@@H](OC)CN(C)C2=O,/,/,/,8,/,/
O=C(CSc1nc2ccccc2n1CCc1ccccc1)NC1CC1,/,-11,/,5,16,/
CC(C)[C@@H]1C(=O)N[C@H](c2ccccc2)CC=CC[C@@H](C)Oc2ccccc2C(=O)N1C (mixture of isomers),/,/,/,-5,/,/
CC1CCCCN1C(=O)COC(=O)CSc1ccc(C(N)=O)cc1[N+](=O)[O-] (stereo not given),0,-3,3,45*,/,8
CC1(C)N=C(N)N=C(N)N1CCCCc1ccccc1,5,-6,/,-55,75*,-3
FC(F)(F)c1nc(SCc2ccc(Cl)cc2Cl)n[nH]1,/,2,/,/,-5,1
O=C(/C=C/c1ccc(F)cc1)NC(=S)NNC(=O)c1cnccn1,/,-14,/,/,16,4
Cc1noc(C)c1NC(=O)Nc1ccc2c(c1)C(=O)N([C@@H](C)CO)C[C@H](C)[C@H](CN(C)C)OCCCC[C@@H](C)O2,9[16.7 µM],/,-4,11,10[16.7 µM],/
C/C(=N\NC(=O)CC1N=C(Cc2ccccc2)NNC1=O)c1ccccc1 (stereo not given),-2,-3,1,/,5,-5
CCOc1ccccc1CNC(c1ccccc1)c1ccccc1,/,-7,19,88*,43,-10
